Experimental data reported in ChEMBL document CHEMBL4513216, “Probing the Open Global Health Chemical Diversity Library for Multistage-Active Starting Points for Next-Generation Antimalarials” (ACS Infect Dis, 2020).

Test: Toxicity liver stage against HepG2, at 10uM
Type: cell-based
Parameters: test concentration 10 uM, cell line HepG2-A16-CD81EGFP
Conditions: human, HepG2-A16-CD81EGFP cells; read-out: INHIBITION
Outline: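 Uninfected HepG2-A16-CD81EGFP cells, 3 × 10^3 per well, 1536-well, plated on prespotted compound at 10 μM final, parasite-free screening media added to match infected plates; puromycin 10 μM positive, DMSO 0.5% negative; run in parallel with 48 h PbLuc assay at 37 °C, 5% CO2; viability by CellTiter-Glo luminescence, normalized to controls.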

| Compound | cytotoxicity at 10 µM [%] |
| --- | --- |
| O=C([C@@H]1Cc2[nH]cnc2CN1C(=O)NC1CCCCC1)N1CCCC1 | 6.06 |
| CN1C[C@@H](F)[C@@H](OCc2nc3ccc(C#N)cc3[nH]2)C1 | 0.434 |
| Cc1cc(NCCO)nc(-c2ccccc2O)n1 | 14.1 |
| O=S(=O)(NCCn1ccc(-c2ccncc2)n1)C1CC1 | 0.794 |
| CC(=O)N1CCOC2(CCCN(C(=O)CCN3CCCCC3)C2)C1 (stereo unspecified) | -2.51 |
| Cc1cc(C)cc(C(=O)N2CCCC3(CCCC(=O)N3C)C2)c1 (stereo unspecified) | 5.06 |
| Cc1ccc(N2CC[C@H](O)[C@@H]2Cc2cnn(C)c2)nn1 | 0.434 |
| CCOCC1CN(C(=O)c2ccsc2)Cc2nn(C)cc21 (stereo unspecified) | 3.39 |
| CCN(C)c1ncnc2c1CCN(C(=O)c1ccc(C)o1)CC2 | -0.796 |
| COCC(=O)N1CCCn2c(CN3CCCC3=O)nnc2C1 | -123 |
| COc1nn(C)c2c1CCCN(C(=O)COc1ccccc1)C2 | 3.91 |
| COc1nn(C)c2c1CCCN(C(=O)c1ccc[nH]1)C2 | -0.966 |
| CCn1nnc2c1C(COC)CN(C(=O)Cc1ccccn1)C2 (stereo unspecified) | 4.64 |
| CN1CC2(CCNCC2)COc2ccccc2S1(=O)=O | 4.58 |
| Cc1ccsc1C(=O)N1CC(C(=O)NC(C)C)C2(CCOCC2)C1 (stereo unspecified) | -1.49 |
| CN(C(=O)Cn1nc(-c2ccccc2)ccc1=O)C1CCS(=O)(=O)C1 (stereo unspecified) | 1.82 |
| Cc1ccc(C)c(C(NC(=O)C(C)(C)C)c2cccnc2)c1 (stereo unspecified) | -3.7 |
| CNC(=O)c1cc2c(nc1NC(C)C)CCN(C(=O)NC(C)C)CC2 | -0.0714 |
| COCCCNS(=O)(=O)c1cccc(CSC)c1 | 11.9 |
| CC(C)=CCCC(C)(O)c1cc(C(N)=O)no1 (stereo unspecified) | 3.56 |
| Cc1nc2cc(-c3nccn3C)nn2c(N2CCCC(CO)C2)c1C (stereo unspecified) | -4.38 |
| COc1ccc(Cn2nc(C(N)=O)ccc2=O)c(Cl)c1 | 10.2 |
| CC(c1ccco1)N(C(=O)COc1ccc(C#N)cc1)C1CC1 (stereo unspecified) | -6.6 |

| Compound | cytotoxicity at 10 µM [%] |
| --- | --- |
| O=S(=O)(c1cncc(F)c1)N1CCC2(CCOC2)C1 (stereo unspecified) | -0.872 |
| COc1ccc(-c2noc(CCC(=O)N3CCOCC3(C)C)n2)cc1 | 6.99 |
| Cc1nc2n(n1)CC(NCCCc1nc(-c3cccs3)no1)CC2 (stereo unspecified) | -4.38 |
| Cc1ccc2c(c1)N(C(=O)c1nccnc1N)CC(C)O2 (stereo unspecified) | -1.65 |
| Cc1ccc(-c2ncc(CN3CCN(S(N)(=O)=O)CC3)s2)o1 | -3.41 |
| CC(CO)NC(=O)Nc1ccc(CC#N)cc1 (stereo unspecified) | -3.39 |
| CCN1CCN(C(=O)c2ccc(OC)nn2)c2ccccc21 | -1.78 |
| COC(=O)c1ccc(Cl)c(S(=O)(=O)Nc2ccc(F)c(C(N)=O)c2)c1 | 3.68 |
| CC(C)Oc1ccccc1C(=O)NC1CC(=O)N(CC(F)(F)F)C1 (stereo unspecified) | 4.37 |
| O=C(c1ccc(NCc2cccc(F)c2)cc1)N1CCCC1 | 10.1 |
| CC(CS(C)(=O)=O)NC(=O)N1CC2(CCCC2)c2ccccc21 (stereo unspecified) | -4.34 |
| Cc1cc(C)c2nc(C3CC3)cc(C(=O)N3CCCC3C(N)=O)c2c1 (stereo unspecified) | -1.11 |
| CC(NC(=O)CCn1cccn1)c1cn(-c2ccccc2)nn1 (stereo unspecified) | 0.554 |
| O=C(CCNC(=O)NC1CC1)NCc1ccccc1 | 8.12 |
| COc1c(C)cnc(CNC(=O)c2cc(C)nc3c2c(C)nn3C)c1C | -1.28 |
| O=C(c1ccn(-c2ccccc2Cl)n1)N1CCCSCC1 | 4.22 |
| CC(C)(C)OC(=O)NC(C)(C)c1noc(CSc2nncs2)n1 | 16.6 |
| Cc1nc(C(=O)N(C)CC(=O)N(C)C)nn1-c1ccccc1C(C)C | -6.5 |
| COCC(=O)NC1CCCN(c2ccc(C)cc2)C1=O (stereo unspecified) | -0.82 |
| O=C(NC1CCN(C2CC2)CC1)c1[nH]nc(C2CC2)c1Cl | 2.64 |
| C[S+]([O-])c1ccc(NC(=O)CC2=CCCCC2)cc1 (stereo unspecified) | 0.304 |
| CC(C)n1nc2c(cc1=O)CN(Cc1ccc(-n3cccn3)cc1)CC2 | -145 |
| CC(C)CCN(C(=O)c1cc2c([nH]c1=O)CCCC2=O)C1CC1 | -2.98 |

| Compound | cytotoxicity at 10 µM [%] |
| --- | --- |
| Cc1nc2sccn2c1CNc1cc(C(=O)O)ccc1F | 4.59 |
| CCc1cnc(CNc2ccc(C(=O)NCc3ccco3)cc2C)o1 | -0.375 |
| CS(=O)(=O)NC1CCN(C(=O)c2[nH]c3ccc(Cl)cc3c2Cl)CC1 | 16.3 |
| CCOc1cccc(CNC(=O)c2cnn(CC)c2C(F)(F)F)c1 | 11.7 |
| O=C(CNc1ccc(OCC2CCOCC2)cc1)NCc1ccco1 | 3.43 |
| COCCOc1ncccc1NCc1nc2ccccc2n1C | 5.95 |
| CN(C)c1cc(CNC(=O)NCC2(C)CCCS2)ccn1 (stereo unspecified) | 6.64 |
| COC(=O)CN(Cc1ccccc1C)C(=O)CCCNC(=O)C1CC1 | -13.4 |
| CC(NC(=O)NCCc1nc(C(F)(F)F)cs1)C(=O)N(C)C (stereo unspecified) | 5.04 |
| COc1cccc(Cc2nnc(SC3CCOC3=O)o2)c1 (stereo unspecified) | 12.9 |
| CN(C)CCN1CCO[C@@H]2CCN(C(=O)c3cccn3C)CC[C@H]21 | 7.17 |
| CSCCC(=O)N1C[C@H](Nc2ccnc(C)n2)[C@@H](C(C)C)C1 | -1.13 |
| CS(=O)(=O)Cc1nc(C2CC2)nn1-c1ccccn1 | 1.87 |
| O=C(N[C@H]1CN(C2CCOCC2)C[C@@H]1C1CC1)c1cc(O)no1 | 8.4 |
| Cc1cc(CN2CC[C@@H]3[C@@H](CCC(=O)N3CCc3c[nH]cn3)C2)oc1C | -0.466 |
| CN1CCCN(C(=O)c2nc3sccn3c2-c2ncc[nH]2)CC1 | -4.34 |
| O=C1CCCN1CCCNCc1cc(O)c2cccc(F)c2n1 | -1.16 |
| CC(C)Cc1ncc2c(n1)CN(c1cc(N)nc(N)n1)C2 | -6.27 |
| CN(C)CCN1CC2(CCN(C(=O)c3cnccn3)CC2)OC1=O | 9 |
| O=C(C1NCCc2[nH]cnc21)N1CCC2(CC1)CNc1ccccc12 (stereo unspecified) | 1.04 |
| O=C(CCn1cc(Cl)cn1)N1CCCC(O)(CO)CC1 (stereo unspecified) | -145 |
| COCCN(Cc1sccc1C)C(=O)c1c(O)cccc1F | -137 |
| Cc1ocnc1C(=O)N1CCC(c2nccn2Cc2ccncc2)CC1 | -8.26 |

| Compound | cytotoxicity at 10 µM [%] |
| --- | --- |
| CCc1nc(C)c([C@H]2CN(C)C[C@@H]2C(=O)NC(C)(C)c2ccccc2)[nH]1 | 2.12 |
| O=C(C(O)c1ccccc1Cl)N1CCCN(Cc2cccnc2)CC1 (stereo unspecified) | 5.5 |
| O=C(c1ccc2ccccc2c1)C1CCCN(C(=O)Cn2cncn2)C1 (stereo unspecified) | 2.6 |
| Cc1cnc(NCCCN2CCc3ccccc32)nc1 | 2.24 |
| COc1ccnc(N2C[C@@H](NS(=O)(=O)N(C)C)[C@H](C(C)C)C2)n1 | -144 |
| Cc1c[nH]c(CN(C)C(=O)C2CC(=O)N(Cc3ccncc3)C2)n1 (stereo unspecified) | 16.7 |
| O=C(c1ccoc1)N1CCC(Nc2cccnn2)CC1 | -5.85 |
| Cn1c(CN2CCOC(CNc3cccnn3)C2)nnc1C1CC1 (stereo unspecified) | 5.18 |
| Cc1cnc(C(=O)N2CCCCC2c2nc(C)cs2)cn1 (stereo unspecified) | -15.3 |
| CC(C(=O)NCCCN1CCN(c2ccccc2)CC1)n1cncn1 (stereo unspecified) | -5.93 |
| Cc1noc(C)c1CN1CCCC1c1c(C)nn(C)c1Cl (stereo unspecified) | -2 |
| CN(CC(=O)N1CCC(COc2ccccc2)CC1)c1cnccn1 | -10.7 |
| COc1cc(C(=O)N2CCCC(n3cncn3)C2)ccc1C (stereo unspecified) | -3.86 |
| CCOCC(O)CN1CCN(C(=O)Cc2cccc(Cl)c2)CC1 (stereo unspecified) | -7.69 |
| CNc1nc(CNC(=O)Nc2cccc(Cl)c2Cl)cs1 | -15.8 |
| Cn1ccnc1CN1CCN(Cc2noc(C3CC3)n2)CC1 | -1.85 |
| CC(=O)NCCNC(=O)CN1CCCCC1Cn1cncn1 (stereo unspecified) | 2.7 |
| CN(C)S(=O)(=O)CCCN1CCCC1c1noc(C2CC2)n1 (stereo unspecified) | -10.3 |
| Brc1cccc(-c2nnc(CNCCn3cccn3)o2)c1 | -9.59 |
| OC(CNCCn1cccn1)c1cccc(F)c1 (stereo unspecified) | -4.41 |
| Cc1nc(C)n(CC2CN(CCOc3ccccc3C#N)CCO2)n1 (stereo unspecified) | -7.45 |
| Cc1nccn1C1CCCN(C(=O)c2cc(Cl)c3c(c2)OCO3)C1 (stereo unspecified) | -2.78 |
| CC(C)NC(=O)C1CCN(c2snc3ccccc23)CC1 | -8.18 |

| Compound | cytotoxicity at 10 µM [%] |
| --- | --- |
| Cn1cc(C(=O)NCC2CCN(C(=O)NC3CC3)CC2)cn1 | 2.05 |
| COc1ccc(CC(=O)N2CCC(Nc3ccc(C)nn3)CC2)cc1 | -5.34 |
| CC(C)c1nc(CN(C)C2CCN(CCc3ccncc3)C2)no1 (stereo unspecified) | -28.4 |
| CCc1nc(CN(C)C2CCN(CCCOc3ccccc3)C2)no1 (stereo unspecified) | 0.141 |
| CCC1CCCCN1C(=O)c1ccnc(N(C)C)c1 (stereo unspecified) | -0.743 |
| CC(=O)N(Cc1ncc(C)o1)C1CCN(Cc2cc(C)on2)C1 (stereo unspecified) | -5.03 |
| CCc1nnc(CNC2CCCN(Cc3noc(C4CC4)n3)C2)o1 (stereo unspecified) | -5.46 |
| Cc1cc(CN(C)C(=O)c2ccc(F)cc2F)no1 | -6.47 |
| CCCc1n[nH]c(C2CN(C(=O)c3ccco3)CCO2)n1 (stereo unspecified) | -2.7 |
| CCOc1ccc(Cl)c(C(=O)N(C)C)n1 | -11.3 |
| c1cnn(CC2CN(Cc3nc(-c4ccsc4)no3)CCO2)c1 (stereo unspecified) | -8.06 |
| CN(C)CCNC(=O)C1Cc2nc(-c3ccsc3)sc2N1CC1CC1 (stereo unspecified) | 3.54 |
| O=C1N(Cc2cccc(F)c2)CCC12CCN(c1ccccn1)CC2 | -1.16 |
| CN(C)C(=O)N1CC2(CCNCC2)c2cc(F)ccc21 | -79.9 |
| CNC(=O)CN1CCOCC2(C1)CN(C(=O)C(C)C)CCO2 (stereo unspecified) | -0.182 |
| CC(C)CN1CCC2(CCN(Cc3ccc(F)cc3)CC2)C1=O | 5.71 |
| O=C(c1ccnnc1)N1C[C@H](Oc2ccccn2)[C@H]2OCCC[C@H]21 | -0.00736 |
| COCC(=O)N1CCO[C@H]2[C@H](OCc3cccnc3)CC[C@@H]21 | -2.01 |
| O=C(C1CCCCC1)N1C[C@@H]2CCN(c3cnccn3)C[C@@H]2C1 | 5.68 |
